According to ChEMBL document CHEMBL1139866, “Synthesis and antimalarial property of orally active phenoxazinium salts” (J Med Chem, 2007):
“And” between values parts separate entries of the source, which are not always exact repeats. Equal entries are not always repeated.

Key:
[1] = test system: Mus musculus; experiment: Effect on survival of Plasmodium berghei NK65 infected ICR mice (Mus musculus) assessed as mean survival days at 5 mg/kg, intraperitoneal after 4 days; type: functional
Procedure, shortened: (§1)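 Peters' four-day suppressive test in groups of five ICR mice infected with drug-sensitive P. berghei NK-65. Compound given ip once daily for 4 days. Day-4 parasitemia compared with untreated controls to give % suppression. Mice observed after the end of treatment to record mean survival days and the number alive on day 30.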

[2] = test system: Plasmodium berghei; experiment: Antimalarial activity against Plasmodium berghei NK65 infected ICR mice (Mus musculus) as reduced parasitaemia at 5 mg/kg intraperitoneal dose on day 4; type: functional; parameters: scale not given: the % may be the effect or the level left
Procedure, shortened: (§2)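 Peters' four-day suppressive test with P. berghei NK-65 (drug-sensitive) in groups of five ICR mice, dosed intraperitoneally once daily for 4 days. Parasitemia on day 4 is compared with untreated infected controls to give % suppression. Survival is followed after treatment as mean survival days, observed up to day 30.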

[3] = test system: Mus musculus; experiment: Effect on survival of Plasmodium berghei NK65 infected ICR mice (Mus musculus) assessed as mean survival days at 20 mg/kg, intraperitoneal after 4 days; type: functional; procedure, shortened: as §1
[4] = test system: Mus musculus; experiment: Effect on survival of Plasmodium berghei NK65 infected ICR mice (Mus musculus) assessed as mean survival days at 30 mg/kg, intraperitoneal after 4 days; type: functional; procedure, shortened: as §1
[5] = test system: Plasmodium falciparum; experiment: Antimalarial activity against chloroquine-resistant Plasmodium falciparum K1 after 48 hrs; type: functional, organism-based
[6] = test system: Plasmodium berghei; experiment: Antimalarial activity against Plasmodium berghei NK65 infected ICR mice (Mus musculus) as reduced parasitaemia at 30 mg/kg intraperitoneal dose on day 4; type: functional; parameters: scale not given: the % may be the effect or the level left; procedure, shortened: as §1
[7] = Ratio of EC50 for rat L6 cells to EC50 for Plasmodium falciparum K1; type: functional
Procedure, shortened: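 Selectivity index is the EC50 against rat skeletal myoblast L-6 cells divided by the in vitro EC50 against chloroquine-resistant P. falciparum K1, which was assayed by the Desjardins method.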

[8] = test system: Plasmodium berghei; experiment: Antimalarial activity against Plasmodium berghei NK65 infected ICR mice (Mus musculus) as reduced parasitaemia on 10 mg/kg intraperitoneal dose on day 4; parameters: scale not given: the % may be the effect or the level left
[9] = test system: Mus musculus; experiment: Effect on survival of Plasmodium berghei NK65 infected ICR mice (Mus musculus) assessed as mean survival days at 10 mg/kg, intraperitoneal after 4 days; type: functional; procedure, shortened: as §1
[10] = test system: Plasmodium berghei; experiment: Antimalarial activity against Plasmodium berghei NK65 infected ICR mice (Mus musculus) as reduced parasitaemia after 20 mg/kg intraperitoneal dose on day 4; type: functional; parameters: scale not given: the % may be the effect or the level left; procedure, shortened: as §2
[11] = test system: Mus musculus; experiment: Effect on survival of Plasmodium berghei NK65 infected ICR mice (Mus musculus) assessed as mean survival days at 100 mg/kg/day, oral after 4 days
[12] = test system: Plasmodium berghei; experiment: Antimalarial activity against Plasmodium berghei NK65 infected ICR mice (Mus musculus) as reduced parasitaemia at 100 mg/kg/day oral dose after 4 days; parameters: scale not given: the % may be the effect or the level left
[13] = test system: Mus musculus; experiment: Effect on survival of Plasmodium berghei NK65 infected ICR mice (Mus musculus) assessed as mean survival days at 2.5 mg/kg, intraperitoneal after 4 days; type: functional; procedure, shortened: as §1
[14] = test system: Mus musculus; experiment: Survival of Plasmodium berghei NK65 infected ICR mice (Mus musculus) at 20 mg/kg, intraperitoneal after 4 days; type: functional; procedure, shortened: as §1
[15] = test system: Plasmodium berghei; experiment: Antimalarial activity against Plasmodium berghei NK65 infected ICR mice (Mus musculus) as reduced parasitaemia after 2.5 mg/kg intraperitoneal dose on day 4; type: functional; parameters: scale not given: the % may be the effect or the level left; procedure, shortened: as §2
[16] = Oral bioavailability in Wistar rat at 10 mg/kg, po; type: ADME, organism-based; settings: in vivo
Procedure, shortened: (§3)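 Preliminary pharmacokinetics in Wistar rats given 10 mg kg^-1 as a saline solution, either intravenously or orally. Values are the average of three animals. Half-life is determined for each route, and oral bioavailability is obtained by comparing the oral and intravenous routes.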

[17] = test system: Mus musculus; experiment: Effect on survival of Plasmodium berghei NK65 infected ICR mice (Mus musculus) assessed as mean survival days at 12 times of 30 mg/kg/8hrs, oral
[18] = test system: Plasmodium berghei; experiment: Antimalarial activity against Plasmodium berghei NK65 infected ICR mice (Mus musculus) as reduced parasitaemia at 90 mg/kg/day oral dose after 4 days; parameters: scale not given: the % may be the effect or the level left
[19] = Half life in Wistar rat at 10 mg/kg, iv; type: ADME, organism-based; parameters: dose 10 mg/kg, route intravenous; settings: in vivo; procedure, shortened: as §3
[20] = test system: Plasmodium berghei; experiment: Antimalarial activity against Plasmodium berghei NK65 infected ICR mice (Mus musculus) as reduced parasitaemia on 25 mg/kg/day oral dose after 4 days; parameters: scale not given: the % may be the effect or the level left
[21] = test system: Mus musculus; experiment: Effect on survival of Plasmodium berghei NK65 infected ICR mice (Mus musculus) assessed as mean survival days at 25 mg/kg/day, oral after 4 days
[22] = test system: Mus musculus; experiment: Effect on survival of Plasmodium berghei NK65 infected ICR mice (Mus musculus) assessed as mean survival days at 90 mg/kg/day, oral after 4 days
[23] = Half life in Wistar rat at 10 mg/kg, po; type: ADME, organism-based; parameters: dose 10 mg/kg, route oral; settings: in vivo; procedure, shortened: as §3
[24] = test system: Mus musculus; experiment: Effect on survival of Plasmodium berghei NK65 infected ICR mice (Mus musculus) assessed as mean survival days at 12 times of 15 mg/kg/8hrs, oral
[25] = test system: Rattus norvegicus; experiment: AUC (0-480 mins) in Wistar rat at 10 mg/kg, iv; type: ADME, organism-based, Plasma; parameters: time < 8 hr, dose 10 mg/kg, route intravenous; settings: in vivo, 8 h; procedure, shortened: as §3
[26] = test system: Mus musculus; experiment: Effect on survival of Plasmodium berghei NK65 infected ICR mice (Mus musculus) assessed as mean survival days at 100 mg/kg/day, oral after 1 day
[27] = test system: Rattus norvegicus; experiment: AUC (0-480 mins) in Wistar rat at 10 mg/kg, po; type: ADME, organism-based, Plasma; parameters: time < 8 hr, dose 10 mg/kg, route oral; settings: in vivo, 8 h; procedure, shortened: as §3
[28] = test system: Plasmodium berghei; experiment: Antimalarial activity against Plasmodium berghei NK65 infected ICR mice (Mus musculus) as reduced parasitaemia after 12 doses of 15 mg/kg/8hrs; type: functional; parameters: scale not given: the % may be the effect or the level left
Procedure, shortened: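 Oral four-day suppressive test against P. berghei NK-65 in five ICR mice, using short-span dosing every 8 h for 12 doses in total. % parasitemia suppression on day 4 is calculated against untreated infected controls, and mean survival days and mice alive on day 30 are recorded.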

[29] = test system: Mus musculus; experiment: Effect on survival of Plasmodium berghei NK65 infected ICR mice (Mus musculus) assessed as mean survival days at 50 mg/kg/day, oral after 4 days
[30] = test system: Plasmodium berghei; experiment: Antimalarial activity against Plasmodium berghei NK65 infected ICR mice (Mus musculus) as reduced parasitaemia at 50 mg/kg/day oral dose after 4 days; parameters: scale not given: the % may be the effect or the level left
[31] = test system: Plasmodium berghei; experiment: Antimalarial activity against Plasmodium berghei NK65 infected ICR mice (Mus musculus) as reduced parasitaemia after 12 oral doses of 30 mg/kg/8hrs; parameters: scale not given: the % may be the effect or the level left
[32] = test system: Plasmodium berghei; experiment: Antimalarial activity against Plasmodium berghei NK65 infected ICR mice (Mus musculus) as reduced parasitaemia on day 4 after 1 day at 100 mg/kg/day oral dose; parameters: scale not given: the % may be the effect or the level left
[33] = Plasmodium falciparum, K1, 48 h

CCN(C)c1ccc2nc3ccc(=[N+](C)C)cc-3oc2c1.[O-][Cl+3]([O-])([O-])[O-]
Mean survival days [1]: 6.7 days | Activity [2]: 71.7%

C[N+](C)=c1ccc2nc3ccc(N4CCNCC4)cc3oc-2c1.[Cl-]
Mean survival days [1]: 6 days | Activity [2]: 54.8% | Mean survival days [3]: 17.6 days | Mean survival days [4]: 16.4 days | EC50 [5, 33]: 28 nM | Activity [6]: 100% | Ratio [7]: 2300 | Activity [8]: 78.5% | Mean survival days [9]: 7.4 days | Activity [10]: 98.1% | Mean survival days [11]: 17 days | Activity [12]: 100%

CCN(CC)c1ccc2nc3ccc(=[N+](C)C)cc-3oc2c1.[O-][Cl+3]([O-])([O-])[O-]
Mean survival days [1]: 9.4 days | Activity [2]: 77%

CN(C)c1ccc2nc3ccc(=[N+](C)C)cc-3oc2c1.[O-][Cl+3]([O-])([O-])[O-]
Mean survival days [1]: 6.7 days | Activity [2]: 45.9%

CCCCN(CCCC)c1ccc2nc3ccc(=[N+](CC)CC)cc-3oc2c1.[Cl-]
Mean survival days [1]: 16 days | Activity [2]: 83.1% | EC50 [5, 33]: 2.4 nM | Ratio [7]: 350

CN1CCN(c2cc(OC(=O)C(C)(C)C)c3nc4ccc(=[N+](C)C)cc-4oc3c2)CC1.[Cl-]
Mean survival days [1]: 5.4 days | Activity [2]: 19.9% | EC50 [5, 33]: 270 nM | Ratio [7]: 160

CCN(CC)c1ccc2nc3ccc(=[N+](C)C)cc-3oc2c1.[Cl-]
Mean survival days [1]: 10 days | Activity [2]: 85.3% | Mean survival days [13]: 7.8 days | Mean survival days [3]: >17 days | Activity [8]: 99.9% | Activity [14]: 40% | Mean survival days [9]: 13 days | Activity [10]: 100% | Activity [15]: 58.7%

CCN(CC)c1ccc2nc3ccc(N(CC)CC)cc3[o+]c2c1.[Cl-]
bioavailability [16]: 96.3% | Activity ([2]; 5 mg/kg): 80.6% and 46.3% | Mean survival days [17]: >13 days | Activity [18]: 100% | half-life [19]: 5.8 min | Mean survival days [3]: >14 days | EC50 [5]: 2.8 nM | EC50 [5, 33]: 4.7 nM | Activity [20]: 82.3% | Ratio [7]: 830 and 2400 | Mean survival days [21]: 7.6 days | Activity [8]: 80.4% | Mean survival days [22]: >24 days | half-life [23]: 59.2 min | Mean survival days [24]: 14 days | AUC [25]: 717 ng·h/mL | Mean survival days [26]: 13 days | AUC [27]: 690 ng·h/mL | Activity [28]: 100% | Mean survival days [9]: >11 days | Activity [10]: 95.8% | Mean survival days [29]: 14 days | Activity [30]: 98.6% | Activity [31]: 100% | Mean survival days [11]: >28 days | Activity [32]: 100% | Activity [12]: 100% | Activity [15]: 30.5%

CN1CCN(c2cc(O)c3nc4ccc(=[N+](C)C)cc-4oc3c2)CC1.[Cl-]
Mean survival days [1]: 5.3 days | Activity [2]: 17.4% | EC50 [5, 33]: 200 nM | Ratio [7]: 440

CN(C)c1ccc2nc3ccc(=[N+](C)C)cc-3oc2c1.[Cl-].[Cl][Zn][Cl]
Mean survival days [1]: 5.6 days | Activity [2]: 17.1% | EC50 [5, 33]: 12.6 nM | Ratio [7]: 700

CCCCN(CCCC)c1ccc2nc3ccc(=[N+](C)C)cc-3oc2c1.[O-][Cl+3]([O-])([O-])[O-]
Mean survival days [1]: 11.4 days | Activity [2]: 90.3%

CCN(CC)CCCC(C)Nc1ccnc2cc(Cl)ccc12 (centres undefined) [CHLOROQUINE]
EC50 [5, 33]: 1500 nM | Ratio [7]: 32 | Activity [8]: 90.6% | Mean survival days [9]: 22.7 days

CN(C)c1cc(O)c2nc3ccc(=[N+](C)C)cc-3oc2c1.[Cl-]
Mean survival days [1]: 5.3 days | Activity [2]: 4.2%
